Activity calls are given as the source filed them. No cut-off for these calls is given here.
Tests used:
[1] = test system: Saccharomyces cerevisiae; assay: Downregulation of PHO5 gene expression in Saccharomyces cerevisiae at 7.5 uM after 15 hrs by qRT-PCR relative to untreated control; assay type: functional
Outline: (§1)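 qRT-PCR used aliquots of the microarray RNA (treated and untreated Δerg6, 7.5 or 17 μM, 15 h) plus two additional biological replicates. Cycling was 95°C 10 min, then 40 cycles of 95°C 15 s and 60°C 1 min, with a dissociation curve. Genomic DNA 10-fold dilution standard curves; no-template and no-enzyme controls in triplicate; relative expression by ΔΔCT.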

[2] = test system: Saccharomyces cerevisiae; assay: Downregulation of TIS11 gene expression in Saccharomyces cerevisiae at 17 uM after 15 hrs by qRT-PCR relative to untreated control; assay type: functional; outline: as §1
[3] = test system: Saccharomyces cerevisiae; assay: Downregulation of FRE1 gene expression in Saccharomyces cerevisiae relative to untreated control; assay type: functional
Outline: (§2)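 Δerg6 cells treated 15 h at 7.5 or 17 μM, with the eight microarray hybridizations pooled. A gene counted as changed when two-tailed Student t test on log-transformed ratios gave P below 0.01 for ratio equal to 1. Genes grouped by GO biological-process category.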

[4] = test system: Saccharomyces cerevisiae; assay: Downregulation of fungal type cell wall related gene expression in Saccharomyces cerevisiae; assay type: functional, organism-based; outline: as §2
[5] = test system: Saccharomyces cerevisiae; assay: Downregulation of SMF3 gene expression in Saccharomyces cerevisiae relative to untreated control; assay type: functional; outline: as §2
[6] = test system: Saccharomyces cerevisiae; assay: Downregulation of FET3 gene expression in Saccharomyces cerevisiae relative to untreated control; assay type: functional; outline: as §2
[7] = test system: Saccharomyces cerevisiae; assay: Upregulation of SMF2 gene expression in Saccharomyces cerevisiae relative to untreated control; assay type: functional; outline: as §2
[8] = test system: Saccharomyces cerevisiae; assay: Downregulation of siderophore transport related gene expression in Saccharomyces cerevisiae; assay type: functional, organism-based; outline: as §2
[9] = test system: Saccharomyces cerevisiae; assay: Downregulation of FIT3 gene expression in Saccharomyces cerevisiae at 17 uM after 15 hrs by microarray analysis relative to untreated control; assay type: functional
Outline: (§3)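 BY4741Δerg6 cells exposed 15 h to 7.5 or 17 μM; total RNA, 15 μg, used for Cy3/Cy5-dUTP indirect labeling. Arrays prehybridized at 42°C for 45 min, then hybridized in 50% formamide, 5× SSC. Each dose done in duplicate, each RNA hybridized twice with dye swap; treated/untreated fluorescence ratios log-transformed.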

[10] = test system: Saccharomyces cerevisiae; assay: Downregulation of SIT1 gene expression in Saccharomyces cerevisiae relative to untreated control; assay type: functional; outline: as §2
[11] = test system: Saccharomyces cerevisiae; assay: Downregulation of FIT3 gene expression in Saccharomyces cerevisiae at 7.5 uM after 15 hrs by microarray analysis relative to untreated control; assay type: functional; outline: as §3
[12] = test system: Saccharomyces cerevisiae; assay: Upregulation of TPS1 gene expression in Saccharomyces cerevisiae at 7.5 uM after 15 hrs by microarray analysis relative to untreated control; assay type: functional; outline: as §3
[13] = test system: Saccharomyces cerevisiae; assay: Upregulation of HSP26 gene expression in Saccharomyces cerevisiae at 17 uM after 15 hrs by microarray analysis relative to untreated control; assay type: functional; outline: as §3
[14] = test system: Saccharomyces cerevisiae; assay: Downregulation of FIT3 gene expression in Saccharomyces cerevisiae relative to untreated control; assay type: functional; outline: as §2
[15] = test system: Saccharomyces cerevisiae; assay: Upregulation of TPS1 gene expression in Saccharomyces cerevisiae at 7.5 uM after 15 hrs by qRT-PCR relative to untreated control; assay type: functional
Outline: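 BY4741Δerg6 yeast (standardized to OD600 0.05 in YPD after 15-h 30°C preculture) grown with cryptolepine (1 mM methanol stock diluted) for 15 h; total RNA extracted, aliquots from microarray samples plus two additional biological replicates used for qRT-PCR: 95°C 10 min, 40 cycles 95°C 15 s/60°C 1 min, dissociation curve; genomic DNA standard curves; relative expression versus untreated by ΔΔCT.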

[16] = test system: Saccharomyces cerevisiae; assay: Downregulation of FRE6 gene expression in Saccharomyces cerevisiae relative to untreated control; assay type: functional; outline: as §2
[17] = test system: Saccharomyces cerevisiae; assay: Downregulation of TIS11 gene expression in Saccharomyces cerevisiae at 17 uM after 15 hrs by microarray analysis relative to untreated control; assay type: functional; outline: as §3
[18] = test system: Saccharomyces cerevisiae; assay: Downregulation of FRE5 gene expression in Saccharomyces cerevisiae relative to untreated control; assay type: functional; outline: as §2
[19] = test system: Saccharomyces cerevisiae; assay: Upregulation of FRE2 gene expression in Saccharomyces cerevisiae relative to untreated control; assay type: functional; outline: as §2
[20] = test system: Saccharomyces cerevisiae; assay: Upregulation of FET5 gene expression in Saccharomyces cerevisiae relative to untreated control; assay type: functional; outline: as §2
[21] = test system: Saccharomyces cerevisiae; assay: Downregulation of stress response related gene expression in Saccharomyces cerevisiae; assay type: functional, organism-based; conditions: in the assay text read “Upregulation” for “Downregulation”; outline: as §2
[22] = test system: Saccharomyces cerevisiae; assay: Upregulation of HSP26 gene expression in Saccharomyces cerevisiae at 7.5 uM after 15 hrs by microarray analysis relative to untreated control; assay type: functional; outline: as §3
[23] = test system: Saccharomyces cerevisiae; assay: Downregulation of ARN1 gene expression in Saccharomyces cerevisiae relative to untreated control; assay type: functional; outline: as §2
[24] = test system: Saccharomyces cerevisiae; assay: Cytotoxicity against Saccharomyces cerevisiae BY4741 harboring deltaerg6 mutant gene after 4 hrs; assay type: functional, organism-based; conditions: BY4741, 4 h
Outline: (§4)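 Growth assay: strains precultured in YPD at 30°C for 15 h, shaking 250 rpm in the dark, then standardized to OD600 0.05 in the same medium. Grown in triplicate with a range of concentrations (methanol stock, diluted before use) under continuous 4 h treatment; growth read as OD600 and inhibitory concentrations taken from the plots.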

[25] = test system: Saccharomyces cerevisiae; assay: Downregulation of PHO5 gene expression in Saccharomyces cerevisiae at 17 uM after 15 hrs by qRT-PCR relative to untreated control; assay type: functional; outline: as §1
[26] = test system: Saccharomyces cerevisiae; assay: Downregulation of ARN2 gene expression in Saccharomyces cerevisiae relative to untreated control; assay type: functional; outline: as §2
[27] = test system: Saccharomyces cerevisiae; assay: Downregulation of PHO5 gene expression in Saccharomyces cerevisiae at 17 uM after 15 hrs by microarray analysis relative to untreated control; assay type: functional; outline: as §3
[28] = test system: Saccharomyces cerevisiae; assay: Downregulation of FIT3 gene expression in Saccharomyces cerevisiae at 7.5 uM after 15 hrs by qRT-PCR relative to untreated control; assay type: functional; outline: as §1
[29] = test system: Saccharomyces cerevisiae; assay: Upregulation of HSP26 gene expression in Saccharomyces cerevisiae at 7.5 uM after 15 hrs by qRT-PCR relative to untreated control; assay type: functional; outline: as §1
[30] = test system: Saccharomyces cerevisiae; assay: Downregulation of SMF1 gene expression in Saccharomyces cerevisiae relative to untreated control; assay type: functional; outline: as §2
[31] = test system: Saccharomyces cerevisiae; assay: Cytotoxicity against Saccharomyces cerevisiae BY4741 harboring deltaerg6 mutant gene at <10 uM after 4 hrs; assay type: functional, organism-based; outline: as §4
[32] = test system: Saccharomyces cerevisiae; assay: Downregulation of FIT1 gene expression in Saccharomyces cerevisiae relative to untreated control; assay type: functional; outline: as §2
[33] = test system: Saccharomyces cerevisiae; assay: Downregulation of acid phosphatase activity related gene expression in Saccharomyces cerevisiae; assay type: functional, organism-based; outline: as §2
[34] = test system: Saccharomyces cerevisiae; assay: Downregulation of PHO5 gene expression in Saccharomyces cerevisiae at 7.5 uM after 15 hrs by microarray analysis relative to untreated control; assay type: functional; outline: as §3
[35] = test system: Saccharomyces cerevisiae; assay: Upregulation of TPS1 gene expression in Saccharomyces cerevisiae at 17 uM after 15 hrs by microarray analysis relative to untreated control; assay type: functional; outline: as §3
[36] = test system: Saccharomyces cerevisiae; assay: Downregulation of TIS11 gene expression in Saccharomyces cerevisiae at 7.5 uM after 15 hrs by microarray analysis relative to untreated control; assay type: functional; outline: as §3
[37] = test system: Saccharomyces cerevisiae; assay: Downregulation of ARN2 gene expression in Saccharomyces cerevisiae at 7.5 uM after 15 hrs by qRT-PCR relative to untreated control; assay type: functional; outline: as §1
[38] = test system: Saccharomyces cerevisiae; assay: Downregulation of TIS11 gene expression in Saccharomyces cerevisiae at 7.5 uM after 15 hrs by qRT-PCR relative to untreated control; assay type: functional; outline: as §1
[39] = test system: Saccharomyces cerevisiae; assay: Cytotoxicity against Saccharomyces cerevisiae JN394 harboring deltarad52 mutant gene after 4 hrs; assay type: functional, organism-based; conditions: JN394, 4 h; outline: as §4
[40] = test system: Saccharomyces cerevisiae; assay: Downregulation of FTH1 gene expression in Saccharomyces cerevisiae relative to untreated control; assay type: functional; outline: as §2
[41] = test system: Saccharomyces cerevisiae; assay: Upregulation of HSP26 gene expression in Saccharomyces cerevisiae at 17 uM after 15 hrs by qRT-PCR relative to untreated control; assay type: functional; outline: as §1
[42] = test system: Saccharomyces cerevisiae; assay: Downregulation of ARN2 gene expression in Saccharomyces cerevisiae at 17 uM after 15 hrs by microarray analysis relative to untreated control; assay type: functional; outline: as §3
[43] = test system: Saccharomyces cerevisiae; assay: Downregulation of FTR1 gene expression in Saccharomyces cerevisiae relative to untreated control; assay type: functional; outline: as §2
[44] = test system: Saccharomyces cerevisiae; assay: Downregulation of ARN2 gene expression in Saccharomyces cerevisiae at 7.5 uM after 15 hrs by microarray analysis relative to untreated control; assay type: functional; outline: as §3
[45] = test system: Saccharomyces cerevisiae; assay: Cytotoxicity against Saccharomyces cerevisiae; assay type: functional; outline: as §4
[46] = test system: Saccharomyces cerevisiae; assay: Downregulation of ARN2 gene expression in Saccharomyces cerevisiae at 17 uM after 15 hrs by qRT-PCR relative to untreated control; assay type: functional; outline: as §1
[47] = test system: Saccharomyces cerevisiae; assay: Downregulation of glucose catabolic process related gene expression in Saccharomyces cerevisiae; assay type: functional, organism-based; outline: as §2
[48] = test system: Saccharomyces cerevisiae; assay: Downregulation of FIT2 gene expression in Saccharomyces cerevisiae relative to untreated control; assay type: functional; outline: as §2
[49] = test system: Saccharomyces cerevisiae; assay: Upregulation of TPS1 gene expression in Saccharomyces cerevisiae at 17 uM after 15 hrs by qRT-PCR relative to untreated control; assay type: functional; outline: as §1
[50] = test system: Saccharomyces cerevisiae; assay: Downregulation of FET4 gene expression in Saccharomyces cerevisiae relative to untreated control; assay type: functional; outline: as §2
[51] = test system: Saccharomyces cerevisiae; assay: Downregulation of FIT3 gene expression in Saccharomyces cerevisiae at 17 uM after 15 hrs by qRT-PCR relative to untreated control; assay type: functional; outline: as §1

## C[n+]1c2ccccc2cc2[n-]c3ccccc3c21.Cl [CRYPTOLEPINE HYDROCHLORIDE]
[1]
  fold change (FC): 1.73
[2]
  fold change (FC): 3.46
[3]
  fold change (FC): 0.78
[4]
  Activity: Active
[5]
  fold change (FC): 1.24
[6]
  fold change (FC): 1.11
[7]
  fold change (FC): 0.09
[8]
  Activity: Active
[9]
  fold change (FC): 2.36
[10]
  fold change (FC): 1.57
[11]
  fold change (FC): 3.3
[12]
  fold change (FC): 1.24
[13]
  fold change (FC): 3.54
[14]
  fold change (FC): 3.46
[15]
  fold change (FC): 0.96
[16]
  fold change (FC): 0.08
[17]
  fold change (FC): 2.31
[18]
  fold change (FC): 1.01
[19]
  fold change (FC): 0.13
[20]
  fold change (FC): 0.8
[21]
  Activity: Active
[22]
  fold change (FC): 2.09
[23]
  fold change (FC): 1.07
[24]
  IC50: 25 µM
[25]
  fold change (FC): 2.27
[26]
  fold change (FC): 3.01
[27]
  fold change (FC): 2.05
[28]
  fold change (FC): 5.57
[29]
  fold change (FC): 2.49
[30]
  fold change (FC): 0.35
[31]
  Activity: Active
[32]
  fold change (FC): 2.13
[33]
  Activity: Active
[34]
  fold change (FC): 1.88
[35]
  fold change (FC): 1.01
[36]
  fold change (FC): 2.35
[37]
  fold change (FC): 4.06
[38]
  fold change (FC): 3.3
[39]
  IC50: 20.3 µM
[40]
  fold change (FC): 0.53
[41]
  fold change (FC): 3.51
[42]
  fold change (FC): 3.32
[43]
  fold change (FC): 0.49
[44]
  fold change (FC): 2.18
[45]
  IC20: 7.5 µM
  IC40: 17 µM
[46]
  fold change (FC): 4.9
[47]
  Activity: Active
[48]
  fold change (FC): 1.94
[49]
  fold change (FC): 1.03
[50]
  fold change (FC): 1.79
[51]
  fold change (FC): 2.01

Source: ChEMBL document CHEMBL1275531, “Genomewide expression profiling of cryptolepine-induced toxicity in Saccharomyces cerevisiae” (Antimicrob Agents Chemother, 2008)
